Results taken from ChEMBL document CHEMBL2157880, “Synthesis, antimycobacterial and antibacterial activity of ciprofloxacin derivatives containing a N-substituted benzyl moiety” (2012).
≈ marks a conversion by molar mass, not a printed value.

Tests used:
Assay type in all cases: functional
[1] = test system: Mycobacterium tuberculosis; assay: Antimycobacterial activity against Mycobacterium tuberculosis H37Rv ATCC 27294 by microplate alamar blue assay
Method in brief: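 Microplate Alamar Blue fluorescence assay on strain H37Rv ATCC 27294. MIC was the lowest concentration cutting fluorescence by ≥90% against the mean of replicate bacterium-only controls.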

Staphylococcus aureus [2] = assay: Antibacterial activity against Staphylococcus aureus ATCC 2592 after 18 to 24 hrs by NCCLS method
Method in brief: (§1)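 Standard NCCLS (M100-S11) MIC testing against Gram-positive and Gram-negative strains. Plates were incubated at 35 °C for 18–24 h. The MIC was read as the lowest concentration giving complete inhibition of visible bacterial growth.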

Staphylococcus aureus [3] = assay: Antibacterial activity against methicillin-sensitive Staphylococcus aureus 10-11 after 18 to 24 hrs by NCCLS method; method in brief: as §1
Staphylococcus aureus [4] = assay: Antibacterial activity against methicillin-sensitive Staphylococcus aureus 10-13 after 18 to 24 hrs by NCCLS method; method in brief: as §1
Staphylococcus aureus [5] = assay: Antibacterial activity against methicillin-sensitive Staphylococcus aureus 10-14 after 18 to 24 hrs by NCCLS method; method in brief: as §1
Staphylococcus aureus [6] = assay: Antibacterial activity against methicillin-resistant Staphylococcus aureus 10-11 after 18 to 24 hrs by NCCLS method
Method in brief: (§2)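 Incubated at 35 °C for 18–24 h under NCCLS (M100-S11) standards. MIC was read as the lowest concentration giving complete inhibition of visible bacterial growth.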

Staphylococcus aureus [7] = assay: Antibacterial activity against methicillin-resistant Staphylococcus aureus 10-13 after 18 to 24 hrs by NCCLS method; method in brief: as §2
Staphylococcus aureus [8] = assay: Antibacterial activity against methicillin-resistant Staphylococcus aureus 10-15 after 18 to 24 hrs by NCCLS method; method in brief: as §2
[9] = test system: Staphylococcus epidermidis; assay: Antibacterial activity against methicillin-sensitive Staphylococcus epidermidis 10-11 after 18 to 24 hrs by NCCLS method; method in brief: as §1
[10] = test system: Staphylococcus epidermidis; assay: Antibacterial activity against methicillin-sensitive Staphylococcus epidermidis 10-15 after 18 to 24 hrs by NCCLS method; method in brief: as §2
[11] = test system: Staphylococcus epidermidis; assay: Antibacterial activity against methicillin-resistant Staphylococcus epidermidis 10-10 after 18 to 24 hrs by NCCLS method; method in brief: as §2
[12] = test system: Staphylococcus epidermidis; assay: Antibacterial activity against methicillin-resistant Staphylococcus epidermidis 10-13 after 18 to 24 hrs by NCCLS method; method in brief: as §2
Enterococcus faecalis [13] = assay: Antibacterial activity against Enterococcus faecalis 10-5 after 18 to 24 hrs by NCCLS method; method in brief: as §1
Enterococcus faecalis [14] = assay: Antibacterial activity against Enterococcus faecalis 10-6 after 18 to 24 hrs by NCCLS method; method in brief: as §1
Enterococcus faecalis [15] = assay: Antibacterial activity against Enterococcus faecalis 10-7 after 18 to 24 hrs by NCCLS method; method in brief: as §1
Enterococcus faecium [16] = assay: Antibacterial activity against Enterococcus faecium 10-6 after 18 to 24 hrs by NCCLS method; method in brief: as §1
Enterococcus faecium [17] = assay: Antibacterial activity against Enterococcus faecium 10-9 after 18 to 24 hrs by NCCLS method; method in brief: as §1
Streptococcus pneumoniae [18] = assay: Antibacterial activity against Streptococcus pneumoniae 10-1 after 18 to 24 hrs by NCCLS method; method in brief: as §1
Streptococcus pneumoniae [19] = assay: Antibacterial activity against Streptococcus pneumoniae 10-6 after 18 to 24 hrs by NCCLS method; method in brief: as §1
Escherichia coli [20] = assay: Antibacterial activity against Escherichia coli ATCC 25922 after 18 to 24 hrs by NCCLS method; method in brief: as §1
Escherichia coli [21] = assay: Antibacterial activity against Escherichia coli 10-1 after 18 to 24 hrs by NCCLS method; method in brief: as §1
Escherichia coli [22] = assay: Antibacterial activity against Escherichia coli 10-2 after 18 to 24 hrs by NCCLS method; method in brief: as §1
Escherichia coli [23] = assay: Antibacterial activity against Escherichia coli 10-3 after 18 to 24 hrs by NCCLS method; method in brief: as §1
Escherichia coli [24] = assay: Antibacterial activity against extended spectrum beta-lactamases producing Escherichia coli 10-2 after 18 to 24 hrs by NCCLS method; method in brief: as §1
Escherichia coli [25] = assay: Antibacterial activity against extended spectrum beta-lactamases producing Escherichia coli 10-3 after 18 to 24 hrs by NCCLS method; method in brief: as §1
Escherichia coli [26] = assay: Antibacterial activity against extended spectrum beta-lactamases producing Escherichia coli 10-4 after 18 to 24 hrs by NCCLS method; method in brief: as §1
Klebsiella pneumoniae [27] = assay: Antibacterial activity against Klebsiella pneumoniae 10-2 after 18 to 24 hrs by NCCLS method; method in brief: as §1
Klebsiella pneumoniae [28] = assay: Antibacterial activity against Klebsiella pneumoniae 10-3 after 18 to 24 hrs by NCCLS method; method in brief: as §1
Klebsiella pneumoniae [29] = assay: Antibacterial activity against Klebsiella pneumoniae 10-4 after 18 to 24 hrs by NCCLS method; method in brief: as §1
Klebsiella pneumoniae [30] = assay: Antibacterial activity against extended spectrum beta-lactamases producing Klebsiella pneumoniae 10-1 after 18 to 24 hrs by NCCLS method; method in brief: as §1
Klebsiella pneumoniae [31] = assay: Antibacterial activity against extended spectrum beta-lactamases producing Klebsiella pneumoniae 10-2 after 18 to 24 hrs by NCCLS method; method in brief: as §1
Klebsiella pneumoniae [32] = assay: Antibacterial activity against extended spectrum beta-lactamases producing Klebsiella pneumoniae 10-3 after 18 to 24 hrs by NCCLS method; method in brief: as §1
Pseudomonas aeruginosa [33] = assay: Antibacterial activity against Pseudomonas aeruginosa 10-5 after 18 to 24 hrs by NCCLS method; method in brief: as §1
Pseudomonas aeruginosa [34] = assay: Antibacterial activity against Pseudomonas aeruginosa 10-9 after 18 to 24 hrs by NCCLS method; method in brief: as §1
Pseudomonas aeruginosa [35] = assay: Antibacterial activity against Pseudomonas aeruginosa 10-12 after 18 to 24 hrs by NCCLS method; method in brief: as §1
Pseudomonas aeruginosa [36] = assay: Antibacterial activity against Pseudomonas aeruginosa 10-15 after 18 to 24 hrs by NCCLS method; method in brief: as §1
Pseudomonas aeruginosa [37] = assay: Antibacterial activity against Pseudomonas aeruginosa 10-18 after 18 to 24 hrs by NCCLS method; method in brief: as §1
Pseudomonas aeruginosa [38] = assay: Antibacterial activity against Pseudomonas aeruginosa 10-20 after 18 to 24 hrs by NCCLS method; method in brief: as §1

Structure (SMILES)	MIC [1] [µg/mL]	MIC (Staphylococcus aureus [2]) [µg/mL]	MIC (Staphylococcus aureus [3]) [µg/mL]	MIC (Staphylococcus aureus [4]) [µg/mL]	MIC (Staphylococcus aureus [5]) [µg/mL]	MIC (Staphylococcus aureus [6]) [µg/mL]	MIC (Staphylococcus aureus [7]) [µg/mL]	MIC (Staphylococcus aureus [8]) [µg/mL]	MIC [9] [µg/mL]	MIC [10] [µg/mL]	MIC [11] [µg/mL]	MIC [12] [µg/mL]	MIC (Enterococcus faecalis [13]) [µg/mL]	MIC (Enterococcus faecalis [14]) [µg/mL]	MIC (Enterococcus faecalis [15]) [µg/mL]	MIC (Enterococcus faecium [16]) [µg/mL]	MIC (Enterococcus faecium [17]) [µg/mL]	MIC (Streptococcus pneumoniae [18]) [µg/mL]	MIC (Streptococcus pneumoniae [19]) [µg/mL]	MIC (Escherichia coli [20]) [µg/mL]	further results
COc1ccc(OC)c(CN2CCN(c3cc4c(cc3F)c(=O)c(C(=O)O)cn4C3CC3)CC2)c1	> 32	0.5 (≈ 1.04 µM)	0.5 (≈ 1.04 µM)	0.5 (≈ 1.04 µM)	1 (≈ 2.08 µM)	32 (≈ 66.5 µM)	32 (≈ 66.5 µM)	16 (≈ 33.2 µM)	1 (≈ 2.08 µM)	16 (≈ 33.2 µM)	16 (≈ 33.2 µM)	16 (≈ 33.2 µM)	16 (≈ 33.2 µM)	128 (≈ 266 µM)	16 (≈ 33.2 µM)	16 (≈ 33.2 µM)	16 (≈ 33.2 µM)	8 (≈ 16.6 µM)	64 (≈ 133 µM)	1 (≈ 2.08 µM)	MIC (Escherichia coli [21]): > 128 µg/mL; MIC (Escherichia coli [22]): 64 µg/mL (≈ 133 µM); MIC (Escherichia coli [23]): 16 µg/mL (≈ 33.2 µM); MIC (Escherichia coli [24]): > 128 µg/mL; MIC (Escherichia coli [25]): > 128 µg/mL; MIC (Escherichia coli [26]): > 128 µg/mL; MIC (Klebsiella pneumoniae [27]): > 128 µg/mL; MIC (Klebsiella pneumoniae [28]): 16 µg/mL (≈ 33.2 µM); MIC (Klebsiella pneumoniae [29]): > 128 µg/mL; MIC (Klebsiella pneumoniae [30]): > 128 µg/mL; MIC (Klebsiella pneumoniae [31]): > 128 µg/mL; MIC (Klebsiella pneumoniae [32]): > 128 µg/mL; MIC (Pseudomonas aeruginosa [33]): 16 µg/mL (≈ 33.2 µM); MIC (Pseudomonas aeruginosa [34]): 16 µg/mL (≈ 33.2 µM); MIC (Pseudomonas aeruginosa [35]): 8 µg/mL (≈ 16.6 µM); MIC (Pseudomonas aeruginosa [36]): 16 µg/mL (≈ 33.2 µM); MIC (Pseudomonas aeruginosa [37]): 16 µg/mL (≈ 33.2 µM); MIC (Pseudomonas aeruginosa [38]): 32 µg/mL (≈ 66.5 µM)
O=C(O)c1cn(C2CC2)c2cc(N3CCN(Cc4ccc5c(c4)OCCO5)CC3)c(F)cc2c1=O	2 (≈ 4.17 µM)	0.125 (≈ 0.261 µM)	0.25 (≈ 0.521 µM)	0.25 (≈ 0.521 µM)	0.5 (≈ 1.04 µM)	16 (≈ 33.4 µM)	16 (≈ 33.4 µM)	4 (≈ 8.34 µM)	0.5 (≈ 1.04 µM)	8 (≈ 16.7 µM)	8 (≈ 16.7 µM)	16 (≈ 33.4 µM)	4 (≈ 8.34 µM)	32 (≈ 66.7 µM)	32 (≈ 66.7 µM)	2 (≈ 4.17 µM)	32 (≈ 66.7 µM)	1 (≈ 2.09 µM)	32 (≈ 66.7 µM)	0.125 (≈ 0.261 µM)	MIC (Escherichia coli [21]): > 128 µg/mL; MIC (Escherichia coli [22]): 128 µg/mL (≈ 267 µM); MIC (Escherichia coli [23]): 16 µg/mL (≈ 33.4 µM); MIC (Escherichia coli [24]): > 128 µg/mL; MIC (Escherichia coli [25]): > 128 µg/mL; MIC (Escherichia coli [26]): 128 µg/mL (≈ 267 µM); MIC (Klebsiella pneumoniae [27]): > 128 µg/mL; MIC (Klebsiella pneumoniae [28]): 8 µg/mL (≈ 16.7 µM); MIC (Klebsiella pneumoniae [29]): > 128 µg/mL; MIC (Klebsiella pneumoniae [30]): > 128 µg/mL; MIC (Klebsiella pneumoniae [31]): > 128 µg/mL; MIC (Klebsiella pneumoniae [32]): > 128 µg/mL; MIC (Pseudomonas aeruginosa [33]): 16 µg/mL (≈ 33.4 µM); MIC (Pseudomonas aeruginosa [34]): 64 µg/mL (≈ 133 µM); MIC (Pseudomonas aeruginosa [35]): 16 µg/mL (≈ 33.4 µM); MIC (Pseudomonas aeruginosa [36]): 32 µg/mL (≈ 66.7 µM); MIC (Pseudomonas aeruginosa [37]): 16 µg/mL (≈ 33.4 µM); MIC (Pseudomonas aeruginosa [38]): 32 µg/mL (≈ 66.7 µM)
O=C(O)c1cn(C2CC2)c2cc(N3CCN(Cc4cc5c(cc4[N+](=O)[O-])OCO5)CC3)c(F)cc2c1=O	2 (≈ 3.92 µM)	0.5 (≈ 0.979 µM)	0.5 (≈ 0.979 µM)	1 (≈ 1.96 µM)	1 (≈ 1.96 µM)	32 (≈ 62.7 µM)	32 (≈ 62.7 µM)	32 (≈ 62.7 µM)	1 (≈ 1.96 µM)	16 (≈ 31.3 µM)	16 (≈ 31.3 µM)	32 (≈ 62.7 µM)	32 (≈ 62.7 µM)	64 (≈ 125 µM)	32 (≈ 62.7 µM)	2 (≈ 3.92 µM)	16 (≈ 31.3 µM)	2 (≈ 3.92 µM)	16 (≈ 31.3 µM)	0.125 (≈ 0.245 µM)	MIC (Escherichia coli [21]): 32 µg/mL (≈ 62.7 µM); MIC (Escherichia coli [22]): 1 µg/mL (≈ 1.96 µM); MIC (Escherichia coli [23]): 8 µg/mL (≈ 15.7 µM); MIC (Escherichia coli [24]): > 128 µg/mL; MIC (Escherichia coli [25]): > 128 µg/mL; MIC (Escherichia coli [26]): 8 µg/mL (≈ 15.7 µM); MIC (Klebsiella pneumoniae [27]): 64 µg/mL (≈ 125 µM); MIC (Klebsiella pneumoniae [28]): 2 µg/mL (≈ 3.92 µM); MIC (Klebsiella pneumoniae [29]): > 128 µg/mL; MIC (Klebsiella pneumoniae [30]): > 128 µg/mL; MIC (Klebsiella pneumoniae [31]): > 128 µg/mL; MIC (Klebsiella pneumoniae [32]): > 128 µg/mL; MIC (Pseudomonas aeruginosa [33]): 1 µg/mL (≈ 1.96 µM); MIC (Pseudomonas aeruginosa [34]): 1 µg/mL (≈ 1.96 µM); MIC (Pseudomonas aeruginosa [35]): 1 µg/mL (≈ 1.96 µM); MIC (Pseudomonas aeruginosa [36]): 0.5 µg/mL (≈ 0.979 µM); MIC (Pseudomonas aeruginosa [37]): 2 µg/mL (≈ 3.92 µM); MIC (Pseudomonas aeruginosa [38]): 4 µg/mL (≈ 7.84 µM)
